ChEMBL document CHEMBL1123420, “Synthesis and toxicity toward nigrostriatal dopamine neurons of 1-methyl-4-phenyl-1,2,3,6-tetrahydropyridine (MPTP) analogues” (1986)

Legend:
Assay type in all cases: functional
[1] = system: Mus musculus; test: DOPAC content in mice striata was evaluated after 1 day of administration of compound
Outline: (§1)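 Male Swiss mice (25–40 g) dosed ip, 0.072 mmol/kg on days 1 and 2, then 0.142 mmol/kg on days 3–12. Drugs were given as 0.14 M solutions in normal saline and stored at 5 °C; saline-injected controls. Mice killed 1 day after the last injection. Striata weighed, homogenized, Sephadex-separated, then DA, DOPAC and HVA measured by HPLC-EC in μg/g tissue as mean ± error.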

[2] = system: Mus musculus; test: Dopamine content in mice striata was evaluated after 1 day of administration of compound; outline: as §1
[3] = system: Mus musculus; test: Dopamine content in mice striata was evaluated after 9 days of administration of compound
Outline: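 Ip regimen in male Swiss mice (25–40 g): 0.072 mmol/kg on days 1–2, then 0.142 mmol/kg on days 3–12, from 0.14 M saline solutions; saline controls; n=5 per group. Animals killed 9 days after the final injection. Striatal DA measured by HPLC-EC after homogenization and Sephadex cleanup, reported in μg/g tissue.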

[4] = system: Mus musculus; test: HVA content in mice striata was evaluated after 1 day of administration of compound; outline: as §1

Row | Structure (SMILES) | Content [1] | Content [2] | Content [3] | Content [4]
1 | CC1=C(c2ccccc2)CC(C)N(C)C1.O=C(O)/C=C/C(=O)O (stereo not drawn) | 1.18 ug (g of tissue)-1 | 15.22 ug (g of tissue)-1 | 14.49 ug (g of tissue)-1 | 1.27 ug (g of tissue)-1
2 | CN1CC=C(c2ccccc2)CC1.Cl | 0.31 ug (g of tissue)-1 | 3.16 ug (g of tissue)-1 | 4.34 ug (g of tissue)-1 | 0.61 ug (g of tissue)-1
3 | CC1=C(c2ccccc2)CCN(C)C1.Cl | 1.22 ug (g of tissue)-1 | 13.68 ug (g of tissue)-1 | 13.85 ug (g of tissue)-1 | 1.26 ug (g of tissue)-1
4 | CN1CC=C(c2ccccc2)C(C)(C)C1.Cl | 1.31 ug (g of tissue)-1 | 17.28 ug (g of tissue)-1 | 17.28 ug (g of tissue)-1 | 1.39 ug (g of tissue)-1
5 | CC1CN(C)C(C)C=C1c1ccccc1.Cl (stereo not drawn) | 1.36 ug (g of tissue)-1 | 14.42 ug (g of tissue)-1 | 14.65 ug (g of tissue)-1 | 1.39 ug (g of tissue)-1
6 | CN(C)C/C=C/c1ccccc1.Cl | 1.37 ug (g of tissue)-1 | 13.6 ug (g of tissue)-1 | 14.56 ug (g of tissue)-1 | 1.11 ug (g of tissue)-1
7 | CC1CN(C)CC=C1c1ccccc1.Cl (stereo not drawn) | 1.11 ug (g of tissue)-1 | 13.21 ug (g of tissue)-1 | 13.35 ug (g of tissue)-1 | 1.14 ug (g of tissue)-1
